Assay outcomes as filed in PubChem BioAssay.
Compounds with a hit are over-represented: about 3.1% of the library has one in this group of screens.
DENV2 CPE: inhibitors of DENV2 cytopathic effect; DENV2-infected cells, cytopathic effect rescue, plate reader; CPE inhibition, % at 9.99 µM; 1.7% of 350,000 active; AID 651640; in the data active = CPE inhibition above about 20%, passing the limit was not always enough; tested in BHK-21 cells;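 note: 0% = median of neutral control wells and 100% = median of positive control wells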
Cneo AK release: causes C. neoformans cell lysis; adenylate kinase release luminescence, 4 h; normalised: neutral wells 0, clomiphene wells 100; lysis activity, % at 15 µM; 0.2% of 360,000 active; AID 651654;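 active = mean lysis activity across replicates of at least 80%, whatever share of replicates individually reach that level; inactive = mean lysis activity below 80%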
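Material: C. neoformans cells | Amount: Yeast cell density of 5 × 10^6 cells/mL | Medium: Fresh YPD growth medium | Dosing: Single dose | Times: Static 4 h at 37 °C with compound, 1 h detection | Detection: AK luminescence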
Ecoli rRNA inh: inhibitors of bacterial rRNA selective over humanized ribosomes. E. coli WT GFP vs humanized-ribosome RFP mutants, fluorescence, 24 h; stronger effect = lower value; DMSO median 0, no signal -100. GFP signal change (wild-type ribosome), % (test concentration not listed). 1.6% of 350,000 active. AID 720706;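 active = significant combined selectivity score with lowered wild-type GFP, culture density cut under 30%, mutant RFP and density less affected; inactive = any of these conditions unmet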
miR122 inh: blocks miR-122 activity in Huh7 sensor cells; Huh7 miR-122 Renilla luciferase sensor, 48 h; neutral wells = 0, positive control = 100; activation (reporter increase), % at 12.5 µM; 0.3% of 340,000 active; AID 602342;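 active = mean replicate activation score at least 90 and every replicate individually at or above 90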;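 note: higher luciferase means less miR-122 activity so hits act as miR-122 inhibitors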
E-sel inducer: induces E-selectin expression in human endothelial cells; activation, % at 7.58 µM; 0.37% of 260,000 active; HUVEC E-selectin immunofluorescence imaging; normalized: neutral wells 0, TNF-alpha wells 100;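 active = mean E-selectin-positive cell signal at least 10% of the positive control, reached in at least 60% of replicates, without over 20% cell loss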
Target sequence (P16581 whole entry, looked up): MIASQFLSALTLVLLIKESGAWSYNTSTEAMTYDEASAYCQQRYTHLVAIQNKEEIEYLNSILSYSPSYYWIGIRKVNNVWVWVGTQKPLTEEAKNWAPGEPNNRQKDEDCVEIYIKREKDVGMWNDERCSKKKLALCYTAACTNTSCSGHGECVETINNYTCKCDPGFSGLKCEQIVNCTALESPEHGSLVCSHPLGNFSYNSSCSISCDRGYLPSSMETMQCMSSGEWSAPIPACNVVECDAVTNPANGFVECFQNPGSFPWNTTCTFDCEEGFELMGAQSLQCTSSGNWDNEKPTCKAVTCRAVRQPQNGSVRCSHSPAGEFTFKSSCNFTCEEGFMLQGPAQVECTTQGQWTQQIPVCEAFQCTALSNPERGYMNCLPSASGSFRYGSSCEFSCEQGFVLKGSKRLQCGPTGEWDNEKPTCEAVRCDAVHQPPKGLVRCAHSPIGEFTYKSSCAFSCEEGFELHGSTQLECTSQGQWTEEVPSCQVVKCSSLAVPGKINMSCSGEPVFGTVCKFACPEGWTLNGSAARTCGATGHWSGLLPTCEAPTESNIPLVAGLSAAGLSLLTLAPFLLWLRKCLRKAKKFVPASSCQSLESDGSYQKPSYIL
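System: HUVEC / Compound: single concentration / Signal: immunofluorescence imaging / Read-out: percent E-selectin-positive cells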
The depositor's hits bear a star; · = no result shown; ! = not confirmed by another sample; [ ] = remark or other dose.

SMILES	DENV2 CPE	Cneo AK release	Ecoli rRNA inh	miR122 inh	E-sel inducer
C=CCN1C(=O)[C@]2(O[C@H](CCO)[C@@H]([Si](C)(C)c3ccc(OC)cc3)[C@@H]2C)c2cc(I)ccc21	0.4	4.9	·	·	·
C[C@@H]1CN(C)C(=O)c2cc(NS(C)(=O)=O)ccc2O[C@@H]1CN(C)C	·	·	0.6	·	·
Cc1noc(C)c1S(=O)(=O)N(C)C[C@@H]1Oc2ccc(NC(=O)Nc3ccccc3)cc2CC(=O)N([C@H](C)CO)C[C@H]1C	·	·	1.3	0.6[16.7 µM]	-0.1
Cc1cccc(N2C(=O)C(O)=C(C(=O)c3cccs3)C2c2ccccc2)n1 (stereo not drawn)	-1.1	·	-31.6*	·	0.0
O=C(NCc1ccccc1F)[C@H]1N[C@H]2c3ccc(-c4ccccc4F)c(=O)n3C[C@H]2[C@@H]1CO	82.3*	3.0	-1.6	29.3[16.7 µM]	-0.1
COc1ccccc1-c1nnc(C2CCN(S(=O)(=O)c3ccccc3[N+](=O)[O-])CC2)o1	-3.0	-2.1	-18.1*	-7.1	·
CC(=O)N(C)C[C@H]1Oc2ncc(C#Cc3ccccn3)cc2C(=O)N([C@@H](C)CO)C[C@@H]1C	-4.0	1.6	6.2	4.7[16.7 µM]	-0.2
CCc1nc2oc3ccccc3c(=O)c2c(=O)n1-c1ccccc1	·	-2.0	·	4.2	-0.7
COc1ccc(NC(=O)Nc2ccc3c(c2)C(=O)N([C@@H](C)CO)C[C@@H](C)[C@@H](CN(C)C(=O)Nc2ccc4c(c2)OCO4)O3)cc1	-3.8	0.5	2.4	6.2[16.7 µM]	-2.4
CC1CCN(C2=C(NS(=O)(=O)c3ccccc3)C(=O)c3ccccc3C2=O)CC1	-8.8	·	-23.9*	·	1.3
Cc1nc(N2CCN(c3ccccc3)CC2)nc2c1C(=O)CC(C)C2 (stereo not drawn)	·	-2.6	-32.8*	3.9	·
C=CCOc1cccc(C2C(C(=O)c3ccco3)=C(O)C(=O)N2Cc2cccnc2)c1 (stereo not drawn)	2.3	0.9	-0.2	-7.2	33.1*
CCCN1C[C@H](C)[C@H](OC)CN(C)C(=O)c2ccc(NC(=O)CC)cc2OC[C@H]1C	·	·	3.3	9.0[16.7 µM]	-0.2
C/C=C/c1ccc([C@H]2[C@@H](CO)N(CC3CCOCC3)C23CN(S(=O)(=O)CC)C3)cc1	27.3*	·	-0.8	·	-0.3
Cc1c(O)ccc2c(CN3CCN(Cc4ccccc4)CC3)cc(=O)oc12	2.4	-2.6	-1.0	-3.5	-0.1
COc1cc(C)c(S(=O)(=O)NOCc2ccccc2)c(C)c1C	6.4	0.1	-14.4	83.9	·
CCCC#Cc1cnc2c(c1)C(=O)N([C@@H](C)CO)C[C@H](C)[C@@H](CN(C)S(=O)(=O)c1ccccc1)O2	11.9	0.5	-0.2	27.2[16.7 µM]	0.0
O=C(c1ccccn1)N1CC[C@@H]2[C@@H](CO)Nc3ccc(-c4ccccc4F)cc3[C@@H]21	21.0*	-1.6	-0.5	12.8[16.7 µM]	0.5
C(=N\Nc1nc(N2CCCC2)nc(N2CCCC2)n1)/c1cccnc1	1.9	·	10.9	·	2.0
COc1cc(C)cc(C(=O)C=Cc2ccccc2)c1O	18.8	2.0	-52.1*	1.6	0.2
CCOC(=O)C1CCN(C(=O)c2cc(S(=O)(=O)N(C)C)ccc2N2CCCC2)CC1	0.6	-0.1	4.2	4.6	·
C[C@@H]1CCCCO[C@H](CN(C)S(=O)(=O)c2ccccc2)[C@@H](C)CN([C@@H](C)CO)C(=O)c2cc(NC(=O)CCCN(C)C)ccc2O1	110.6*	56.5	0.4	6.5[16.7 µM]	-0.2
NC(=O)C1=CC2C3C=CC2(O)C(=O)OC3O1 (stereo not drawn)	3.7	·	13.8	135.6*	-0.4
COc1ccccc1C(=O)NC(=S)N1CCc2ccccc21	2.3	·	-24.0*	·	9.9
COc1cccc(CNC(=O)c2cc3c(cc2Cl)N2CCCCCC2=NS3(=O)=O)c1	7.1	·	-8.1	-3.4	100.4*
C[C@H]1CN(C)C(=O)c2cccc(N(C)C)c2O[C@@H]1CN(C)S(C)(=O)=O	·	·	-0.4	·	·
C[C@@H]1CN([C@H](C)CO)S(=O)(=O)c2ccc(C3=CCCCC3)cc2O[C@H]1CN(C)C	·	·	-0.5	20.1[16.7 µM]	0.3
Cc1cc(N)n(-c2ccc([N+](=O)[O-])cc2)n1	1.1	·	5.3	·	·
O=C(C[C@@H]1CC[C@@H]2[C@H](COC[C@H](O)CN2S(=O)(=O)c2ccccc2)O1)NCCN1CCCC1	6.6	·	4.5	·	-0.1
